Compounds with a hit are over-represented: about 2.9% of the library has one in this group of screens.
Vif inh – inhibitors of HIV Vif; HEK293T cells, Vif self-association by quenched fluorescence, imaging, 24 h; inhibition, % at 7.49 µM; 340,000 tested, 0.35% active; in the data active = inhibition above about 50%, passing the limit was not always enough; inconclusive = no clear call, values can overlap the other calls; inactive = below about 31%
PglD DTNB – inhibitors of Campylobacter jejuni PglD acetyltransferase | 360,000 tested, 0.098% active | inhibition, % at 12.5 µM | purified PglD enzyme, DTNB colorimetric CoA detection; in the data active = inhibition above about 16%, passing the limit was not always enough; inconclusive = no clear call, values can overlap the other calls
Ecoli rRNA inh – selective bacterial rRNA inhibition in E. coli | E. coli WT GFP vs humanized-ribosome RFP mutants, fluorescence, 24 h; active compounds read low; DMSO median 0, no signal -100 | GFP signal change (wild-type ribosome), % (test concentration not listed) | 350,000 tested, 1.6% active;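 active = significant combined selectivity score with lowered wild-type GFP, culture density cut under 30%, mutant RFP and density less affected; inactive = any of these conditions unmet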
FGF22 binding – shifts melting point of recombinant human FGF22; Q9HCT0; recombinant FGF22 thermal shift, SYPRO orange fluorescence; percent of sucrose octasulfate shift, DMSO zero; activity (Tm shift, normalised), % at 9.99 µM; 340,000 tested, 1.5% active;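 active = mean Tm shift, scaled 0 neutral to 100 positive control, at about 1.3% or above, every replicate too, limit read from the data; inconclusive = no clear call, values can overlap the other calls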
Target sequence (Q9HCT0 whole entry, looked up): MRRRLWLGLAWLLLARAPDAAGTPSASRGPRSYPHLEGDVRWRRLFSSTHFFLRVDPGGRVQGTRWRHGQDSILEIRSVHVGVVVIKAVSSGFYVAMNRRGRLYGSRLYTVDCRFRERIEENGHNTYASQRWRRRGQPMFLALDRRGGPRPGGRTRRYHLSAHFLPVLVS
PGC1a acetyl inh – PGC1a acetylation modulation, inhibitor mode | inhibition, % at 15.6 µM | AID 651687 | 350,000 tested, 0.17% active | U2OS PGC1a acetylation, AlphaScreen anti-acetyl-lysine; with virally co-expressed GCN5 acetyltransferase;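 active = every replicate shows inhibition of at least 40%; inconclusive = mean inhibition at least 40% but some replicate below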
Cneo AK release – causes C. neoformans cell lysis. lysis activity, % at 15 µM. 360,000 tested, 0.2% active. adenylate kinase release luminescence, 4 h; normalised: neutral wells 0, clomiphene wells 100;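 active = mean lysis activity across replicates of at least 80%, whatever share of replicates individually reach that level; inactive = mean lysis activity below 80%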
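Schedule: static 4 h at 37 °C with compound, 1 h detection; system: C. neoformans cells; benchmarks: Clomiphene as positive control; buffer or medium: fresh YPD medium; measure: luminescence rise reflecting yeast cell lysis; measured by: luminescent adenylate kinase detection reagent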
AID977621 – wild-type E. coli growth inhibition versus H69 humanized strain – H69 mutant RFP, wild-type GFP, cherry-pick, dose response. activity change, negative = inhibition at 50 µM. 1,900 tested, under 10 active. fluorescence, 24 h. AID 977621. shares compounds with Ecoli rRNA inh;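 active = Wild-type ribosome reporter drop at least double the humanized mutant ribosome reporter drop, growth loss under a set limit; inconclusive = no clear call, values can overlap the other calls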;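 note: wild-type GFP and H69 mutant RFP strains grown together 50/50 in each well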
AID977628 – growth of wild-type and h24-humanized E. coli strains – h24 mutant RFP vs wild-type GFP, cherry-pick, dose response; shares compounds with Ecoli rRNA inh; E. coli WT GFP strain growth, fluorescence, 24 h; activity change, negative = inhibition at 50 µM; 1,900 tested, under 10 active;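 active = compound lowering the normal-ribosome reporter at least twice as much as the humanized-ribosome reporter, growth loss under a set limit; inconclusive = no clear call, values can overlap the other calls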;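 note: wild-type GFP and h24 humanized RFP strains co-cultured 1 to 1 per well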
Hits are given with their value; i = inactive; ? = inconclusive; nt = not tested or not shown.

SMILES | Vif inh | PglD DTNB | Ecoli rRNA inh | FGF22 binding | PGC1a acetyl inh | Cneo AK release | AID977621 | AID977628
COc1ccc(C)c2sc(N(CCN(C)C)C(=O)c3ccc(S(=O)(=O)N(C)c4ccccc4)cc3)nc12 | i | i | -12 | i | i | i | nt | i
CCN(Cc1ccccc1)C(=S)NC(=O)c1ccccc1Br | i | i | i | i | i | i | nt | nt
CC(=O)c1cccc(NC(=O)C2CCCN(S(C)(=O)=O)C2)c1 (stereo not given) | i | i | -27 | i | i | i | i | i
Cc1cc(C)n(CCCC(=O)O)n1 | i | i | i | i | i | i | nt | nt
Cc1cc(=O)[nH]c(SCC(=O)c2ccc(F)c(C)c2)n1 | i | i | i | i | i | i | nt | nt
COc1ccc(-c2cc(C(=O)N(C)CCc3ccc(OC)c(OC)c3)c3ccccc3n2)cc1 | i | i | -24.5 | i | nt | i | ? | nt
Cc1ccc(S(=O)(=O)Nc2ccc3c(c2)C(=O)N([C@H](C)CO)C[C@@H](C)[C@H](CN(C)C(=O)c2ccccc2)OCCCC[C@@H](C)O3)cc1 | nt | i | -16 | nt | i | i | i | ?
O=C(CN(c1ccc(F)cc1)S(=O)(=O)c1ccccc1)Nc1ccccc1C(=O)O | i | nt | -26.6 | 43.1 | i | nt | i | nt
COc1cccc(-c2ccc([C@@H]3[C@H](CO)N4CCCCN(S(=O)(=O)c5cccs5)C[C@@H]34)cc2)c1 | nt | i | -45.7 | i | i | i | nt | ?
O=C(NCc1ccc2c(c1)OCO2)C1CCCN1S(=O)(=O)c1ccc(Cl)cc1 (stereo not given) | i | nt | -19.0 | i | nt | nt | i | nt
CCCC#Cc1cnc2c(c1)C(=O)N([C@H](C)CO)C[C@H](C)[C@H](CN(C)C(=O)C1CCCCC1)O2 | nt | nt | i | nt | i | nt | nt | nt
Cc1cccc(-c2ccc([C@@H]3[C@@H](CO)N4CCCCN(S(=O)(=O)c5ccccc5C)C[C@H]34)cc2)c1 | nt | i | i | i | i | i | i | i
CCCNC(=O)C[C@H]1CC[C@@H]2[C@@H](COc3ccc(NC(=O)Cc4ccccc4)cc3C(=O)N2C)O1 | nt | i | i | i | i | i | nt | nt
COc1ccc(N2C(=O)CC(Sc3nc4ccccc4s3)C2=O)cc1 (stereo not given) | i | nt | i | i | i | nt | nt | nt
O=C1C=C(c2ccc3c(c2)OCO3)C[C@@H](c2ccc3c(c2)OCO3)C1 | i | i | i | i | i | i | nt | nt
Cc1ccc(C#CC[N+](C)(C)CC#Cc2ccccc2)cc1 | i | nt | -54 | i | i | nt | nt | ?
Cc1ccc(OCc2nnc(SC(C)C(=O)O)n2Cc2ccccc2)cc1 (stereo not given) | i | nt | i | i | nt | nt | nt | nt
COc1ccc(OC)c(N(CC(=O)Nc2ccccc2F)S(=O)(=O)c2ccccc2)c1 | i | nt | -24.0 | i | nt | nt | i | nt
COc1ccc(C[C@H]2CCc3cnnn3COC[C@@H](C(C)C)NC2=O)cc1 | nt | nt | i | i | nt | i | nt | nt
CC(C)(C)C1CCC(OC(=O)C[N+]2(C)CCCCC2)CC1 (stereo not given) | i | nt | -17 | i | i | nt | i | i
CNC(=O)C[C@@H]1CC[C@@H]2[C@H](COC[C@@H](O)CN2Cc2ccc(C(F)(F)F)cc2)O1 | nt | i | i | i | i | i | nt | nt
CN(CC(=O)Nc1ccccc1Oc1ccccc1)Cc1ccccc1F | i | nt | nt | nt | nt | nt | nt | nt
Cc1ccc(NS(=O)(=O)c2cc(C(=O)N3CCc4ccccc4C3)ccc2Cl)cc1 | i | nt | -29.2 | i | i | i | i | nt
CNC(=O)c1cc(C(=O)c2ccc(C(F)(F)F)cc2F)c[nH]1 | i | nt | -25.0 | i | i | nt | i | ?
Cc1cc(SCC(=O)c2cccs2)n2nc(C)c(-c3ccc(Cl)cc3)c2n1 | i | nt | -31.1 | i | nt | nt | i | i
SMILES | Vif inh | PglD DTNB | Ecoli rRNA inh | FGF22 binding | PGC1a acetyl inh | Cneo AK release | AID977621 | AID977628
COC(c1ccccc1)c1nnc(CCC(=O)N2CCN(Cc3cccs3)CC2)o1 (stereo not given) | i | nt | i | i | i | nt | nt | nt
Cc1cccc(-c2ccc([C@H]3[C@H]4CN(S(=O)(=O)c5ccccc5C)CCCCN4[C@H]3CO)cc2)c1 | nt | i | i | i | i | i | i | ?
COc1ccc(-c2[nH]ncc2CN(C)CCN2CCOCC2)cc1F | i | nt | i | i | i | nt | nt | nt
CO[C@@H]1CN(C)C(=O)c2cc(NC(=O)c3ccccc3F)ccc2OC[C@H](C)N(CC2CC2)C[C@@H]1C | nt | i | i | i | i | i | nt | nt
COCC(=O)Nc1ccc2c(c1)C(=O)N(C)C[C@H](OC)[C@H](C)CN(C(C)=O)[C@@H](C)CO2 | nt | i | i | i | i | i | nt | nt
O=C(O)c1ccc(Cl)c(NCc2ccncc2)c1 | i | i | i | i | nt | i | nt | nt
O=C(Cn1ncc(N2CCOCC2)c(Cl)c1=O)c1ccc(Cl)cc1 | i | nt | i | i | nt | nt | nt | nt
CCOC(=O)C(C)(C)n1nnc(-c2ccc([N+](=O)[O-])cc2)n1 | i | nt | -23 | i | i | nt | i | ?
COc1ccc(NC(=S)Nc2ccccc2)cn1 | i | nt | nt | i | nt | nt | nt | nt
COc1ccc(NC(=O)N[C@@H]2CC[C@H](CC(=O)NC3CCCCC3)O[C@H]2CO)cc1 | nt | i | i | i | i | i | nt | nt
CC(C)C[C@@H]1COCc2cn(nn2)CC[C@H](Cc2ccccc2)C(=O)N1 | nt | nt | i | i | nt | i | nt | nt
CNC(=O)C[C@H]1CC[C@@H]2[C@@H](COc3ccc(NC(=O)Nc4ccc(F)c(F)c4)cc3C(=O)N2C)O1 | nt | i | -19.9 | i | i | i | nt | ?
C[C@@H]1CN([C@@H](C)CO)C(=O)c2cc(NC(=O)c3ccncc3)ccc2O[C@@H](C)CCCCO[C@H]1CN(C)Cc1ccccc1 | nt | i | i | i | i | i | nt | nt
CC(=NNc1nc2ccccc2o1)c1ncccn1 | i | nt | i | i | i | nt | nt | nt
CC(CCc1ccccc1)NC(=O)CN(C)Cc1ccc(F)cc1 (stereo not given) | i | i | i | i | i | i | nt | nt
CSc1nc2ccc(NC(=O)c3c(-c4ccccc4)noc3C)cc2s1 | i | nt | -21.4 | i | nt | nt | i | nt
Cc1ccc2oc(C(=O)N(C)Cc3ccc(C)o3)c(C)c2c1 | i | i | -29.8 | i | i | i | i | i

High-throughput results: PubChem BioAssay, Broad Institute
